Experiments:
[1] = target: Thyrotropin receptor (Homo sapiens) (UniProt P16473); experiment: Agonist activity at TSHR expressed in HEK293 EM cells measured by intracellular cAMP accumulation relative to TSH; format: functional, cell-based
Summary of the method: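 Human TSHR stably expressed in HEK 293 EM cells, cultured 48 h, then incubated 1 h in serum-free DMEM with 1 mM IBMX and compound (0-100 µM) at 5% CO₂. Lysates assayed for cAMP by enzyme immunoassay. […] Maximal response expressed as % of bovine TSH response, reference 100 mU/mL. Two independent experiments in duplicate.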

[2] = target: Lutropin-choriogonadotropic hormone receptor (Homo sapiens) (UniProt P22888); experiment: Agonist activity at LHCGR expressed in HEK293 EM cells measured by intracellular cAMP accumulation relative to LH; format: functional, cell-based
Chain of Lutropin-choriogonadotropic hormone receptor (Homo sapiens) (P22888 whole entry): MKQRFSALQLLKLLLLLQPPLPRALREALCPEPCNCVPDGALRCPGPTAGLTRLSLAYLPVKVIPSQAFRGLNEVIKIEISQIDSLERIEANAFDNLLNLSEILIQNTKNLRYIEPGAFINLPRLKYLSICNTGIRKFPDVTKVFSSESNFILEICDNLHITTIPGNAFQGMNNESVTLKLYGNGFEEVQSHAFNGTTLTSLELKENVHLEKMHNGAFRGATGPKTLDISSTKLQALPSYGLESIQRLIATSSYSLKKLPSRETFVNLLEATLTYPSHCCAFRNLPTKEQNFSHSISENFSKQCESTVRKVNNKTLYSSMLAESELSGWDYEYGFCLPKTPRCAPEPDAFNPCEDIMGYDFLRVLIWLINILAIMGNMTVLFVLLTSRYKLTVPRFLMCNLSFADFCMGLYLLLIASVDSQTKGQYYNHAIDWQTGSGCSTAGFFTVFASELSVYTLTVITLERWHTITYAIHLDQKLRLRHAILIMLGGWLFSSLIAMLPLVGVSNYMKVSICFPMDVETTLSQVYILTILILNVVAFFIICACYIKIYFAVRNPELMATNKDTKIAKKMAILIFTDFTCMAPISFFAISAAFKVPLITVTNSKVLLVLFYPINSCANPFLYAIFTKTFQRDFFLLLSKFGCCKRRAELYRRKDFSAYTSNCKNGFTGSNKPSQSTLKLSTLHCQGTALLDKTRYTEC
Summary of the method: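 Human LHCGR stably expressed in HEK 293 EM cells, cultured 48 h, then incubated 1 h in serum-free DMEM with 1 mM IBMX and compound (0-100 µM) at 5% CO₂. Cells were lysed and cAMP measured by enzyme immunoassay. […] Efficacy is % of maximal response to human LH (1000 ng/ml). Two independent experiments, each in duplicate.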

Chain of Thyrotropin receptor (Homo sapiens) (P16473 whole entry): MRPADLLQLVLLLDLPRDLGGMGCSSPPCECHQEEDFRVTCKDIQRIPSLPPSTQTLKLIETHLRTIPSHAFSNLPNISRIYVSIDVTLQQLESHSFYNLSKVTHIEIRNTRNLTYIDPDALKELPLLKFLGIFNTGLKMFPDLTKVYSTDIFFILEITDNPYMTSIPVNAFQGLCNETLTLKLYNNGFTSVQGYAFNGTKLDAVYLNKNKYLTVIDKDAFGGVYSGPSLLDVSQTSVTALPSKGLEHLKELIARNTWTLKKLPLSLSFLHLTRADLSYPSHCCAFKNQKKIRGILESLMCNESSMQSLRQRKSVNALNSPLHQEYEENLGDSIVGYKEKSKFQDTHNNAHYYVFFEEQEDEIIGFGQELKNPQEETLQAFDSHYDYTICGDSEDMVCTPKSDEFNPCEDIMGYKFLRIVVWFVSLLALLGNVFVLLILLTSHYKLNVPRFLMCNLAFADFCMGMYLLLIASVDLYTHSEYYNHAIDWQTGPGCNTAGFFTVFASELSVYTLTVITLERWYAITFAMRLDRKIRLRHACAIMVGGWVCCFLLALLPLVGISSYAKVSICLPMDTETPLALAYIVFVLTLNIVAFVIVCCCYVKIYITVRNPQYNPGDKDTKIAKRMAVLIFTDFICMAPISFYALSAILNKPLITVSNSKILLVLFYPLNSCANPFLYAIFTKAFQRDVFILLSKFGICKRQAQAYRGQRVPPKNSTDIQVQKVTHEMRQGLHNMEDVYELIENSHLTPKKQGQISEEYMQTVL

## CSc1nc(-c2cccc(F)c2)c2c(N)c(C(=O)NC(C)(C)C)sc2n1
[1]
  Efficacy: 8.1%

## COc1cccc(-c2nc(SC)nc3sc(C(=O)NCC#N)c(N)c23)c1
[1]
  Efficacy: 3.6%
[2]
  Efficacy: 20.3%

## COc1cccc(-c2nc(SC)nc3sc(C(=O)N(C)C(C)(C)C)c(N)c23)c1
[1]
  Efficacy: 3.6%
[2]
  Efficacy: 47.8%

## COc1cccc(-c2nc(SC)nc3sc(C(=O)NC(C)(C)C)c(N)c23)c1F
[2]
  Efficacy: 46.3%

## COc1cccc(-c2nc(SC)nc3sc(C(=O)NC(C)(C)C)c(N)c23)c1
[1]
  Efficacy: 23.4%
[2]
  Efficacy: 45.8%

## COc1cccc(-c2nc(SC)nc3sc(C(=O)NNC(C)(C)C)c(N)c23)c1
[1]
  Efficacy: 6.4%
[2]
  Efficacy: 6%

## COc1cccc(-c2nc(SC)nc3sc(C(=O)NCCO)c(N)c23)c1
[1]
  Efficacy: 2.9%
[2]
  Efficacy: 20.5%

## CCOC(=O)c1sc2nc(SC)nc(-c3cccc(OC)c3)c2c1N
[1]
  Efficacy: 1.5%
[2]
  Efficacy: 4.2%

## COc1cccc(-c2nc(SC)nc3sc(C(=O)OC(C)(C)C)c(N)c23)c1
[2]
  Efficacy: 23.8%

## COc1cccc(-c2nc(SC)nc3sc(C(=O)NC(C)(C)C)c(N)c23)c1OC
[1]
  Efficacy: 3%
[2]
  Efficacy: 50.1%

## CSc1nc(-c2cccc(O)c2)c2c(N)c(C(=O)NC(C)(C)C)sc2n1
[1]
  Efficacy: 11.2%
[2]
  Efficacy: 63.9%

## COc1cccc(-c2nc(SC)nc3sc(C(=O)NCc4ccccc4)c(N)c23)c1
[1]
  Efficacy: 3%
[2]
  Efficacy: 7.8%

## COc1cccc(-c2nc(SC)nc3sc(C(=O)NN)c(N)c23)c1
[1]
  Efficacy: 6.1%
[2]
  Efficacy: 8.5%

## COc1cccc(-c2nc(SC)nc3sc(C(=O)NNC(=O)OC(C)(C)C)c(N)c23)c1
[1]
  Efficacy: 1.9%
[2]
  Efficacy: 2.4%

## COc1cccc(-c2nc(SC)nc3sc(C(=O)NCCc4ccccc4)c(N)c23)c1
[1]
  Efficacy: 4.3%
[2]
  Efficacy: 25.6%

## COc1cccc(-c2nc(SC)nc3sc(C(=O)N(C)C)c(N)c23)c1
[1]
  Efficacy: 4%
[2]
  Efficacy: 11%

## CCNC(=O)c1sc2nc(SC)nc(-c3cccc(OC)c3)c2c1N
[1]
  Efficacy: 2.3%
[2]
  Efficacy: 26.9%
